Tested on: MS2 coat protein
Assay: apparent Kd, MS2 coat protein; higher = weaker binding; RNA-MaP array; FMN 200 µM where present
In short: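 Stalled E. coli RNA polymerase transcribed the designs on Illumina sequencing-chip clusters. SNAP-549-labelled MS2 coat protein was titrated from 0.7 or 1.5 nM, doubling to 3 µM, without and then with constant ligand, in 100 mM Tris-HCl pH 7.5, 80 mM KCl, 4 mM MgCl2, BSA, DTT, yeast tRNA and Tween-20. Per-cluster binding curves were fitted to green signal normalised to red-channel RNA signal and control-cluster median Fmax. The apparent Kd is the median of the filtered fits.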

[1] = designed as: OFF switch for flavin mononucleotide, no ligand
[2] = ligand present: flavin mononucleotide, designed as: OFF switch for flavin mononucleotide
[3] = designed as: ON switch for flavin mononucleotide, no ligand
[4] = ligand present: flavin mononucleotide, designed as: ON switch for flavin mononucleotide

Row | Sequence | apparent Kd [1] | apparent Kd [2] | apparent Kd [3] | apparent Kd [4]
1 | CGAUAUAUGAAGGGCAAAGGCCCACAUGAGGAUCACCCAUGUAGAAGGCGAUCCGCAACGCGGAUCGAGGAUAUAUAGUAUACA | 8.45 nM | 8.1 nM | – | –
2 | CGAUAUAUGAAGGGCGAACACGCACAUGAGGAUCACCCAUGUAGAAGGCGAUCCGCAACGCGGAUCGAGGAUAUAUAGUAUACA | 35.6 nM | 42.4 nM | – | –
3 | CGAUAUUAUAGAGGAUAUGUUUAACAUGAGGAUCACCCAUGUGAGGUGGAAUUAAUGUAUAACUUACAGAAGGCUAUACAAUCG | 417 nM | 500 nM | – | –
4 | CGAUCGUGUAGAGGAUAUGUUAAACAUGAGGAUCACCCAUGUAAGGUAGAAAUUUUUAUUAACAUACAGAAGGCUACACGAUCG | 8.08 nM | 5.66 nM | – | –
5 | CGAUGUUAUGCAGGAUAUCUCUCUUGUUAGAGGAGAGAAGGGCAUAGGGAGACAUACGCCUUAUUACAUGAGGAUCACCCAUGU | 9.38 nM | 8.24 nM | – | –
6 | CGAUUAUUGAUCCAUUUUUUCAACAUGAGGAUCACCCAUGUGCAGGAUAUCGUGAUUAUUAUCAACGAGAAGGGCAAAUUCACG | 49.5 nM | 145 nM | – | –
7 | CGAUUUUAUAGAGGAUAUGUUUAACAUGAGGAUCACCCAUGUGAGGUGGAAAUAUUUAAUUACAUACAGAAGGCUAUACAAUCG | 234 nM | 180 nM | – | –
8 | CGCAAGUCAGGAUAUUCGACAGGUAAAUCAGUGGAUCAGAAGGAGAAGGGACAUGAGGAUCACCCAUGUAAGUA | 49.7 nM | 29.4 nM | – | –
9 | CGCAAUGAUAGAGGAUAUGUUUUACAUGAGGAUCACCCAUGUGUACAUGGAUUAAUAUAUAAGUAACAGAAGGCUAUUCAUGCG | 16.7 nM | 15.2 nM | – | –
10 | CGCACUAUACAUGAGGAUCACCCAUGUAAUUAUGAGAUAGUCAGAAGGCAUUAUUAGUGAUUUAAUGAGGAUAUGAAUAGUGCG | – | – | 79.8 nM | 11.2 nM
11 | CGCACUGAUAGAGGAUAUGUUUUACAUGAGGAUCACCCAUGUGUACAAGGAUCAAUAUAUUAGUAACAGAAGGCUAUUAGUGCG | 24.7 nM | 21.5 nM | – | –
12 | CGCAGGAUACAGAAGGAGUUAUUGAGAGGUUUACUAGGAUAUGUUCACAUGAGGAUCACCCAUGUCAUAUGGUUUUUUAUUGCG | 12.5 nM | 11.7 nM | – | –
13 | CGCCCGGGAGGAUAUCCAAUAUAUGACAUGAGGAUCACCCAUGUUUCCACUCGUACCUCCGGAGAAGGCCCGGCGC | 22.2 nM | 22.4 nM | – | –
14 | CGCGAUGCGGUUGGCCCUGGGCGAGAGGAUAUGGGCAGCGAGACAUGAGGAUCACCCAUGUUUUCUCAGAAGGCUCGAGCAGGC | – | – | 181 nM | 17.1 nM
15 | CGCUAAGAGAACGAUACGAGAAGACAUGAGGAUCACCCAUGUAGAAGGACAACGGAAUAAACGUUGUAGGAUAUACAUUUAGCG | 16.9 nM | 19.8 nM | – | –
16 | CGCUAAGAUGGGUUUAAUGGAGCAUAGGAUAUGCUUGUACAUGAGGAUCACCCAUGUUAUAUUGUGCAGAAGGGUGCAUUUGCG | – | – | 457 nM | 158 nM
17 | CGCUAAUAAAUAGUAAUAAUUGUACAGGAUAUGUUACAUGAGGAUCACCCAUGUAUUGGGUAAGAACAGAAGGGUAUAUUAGCG | 433 nM | 229 nM | – | –
18 | CGCUACGUUUCGUAGCAGCUAGGUGAGGAUAUUCAAUUUUUCACAUGAGGAUCACCCAUGUAUGUGAAGAAGGCGCCUAGAAAU | – | – | 10.7 nM | 4.96 nM
19 | CGCUAGCGAAUAGUAAUAAAAGUACAGGAUAUGUUACAUGAGGAUCACCCAUGUAUUGGGUAAGAACAGAAGGGUACGCUAGCG | 136 nM | 97.8 nM | – | –
20 | CGCUAGUCAGGAUAUACGAACAUGUCAAAAGACGUGAAGGGACAUGAGGAUCACCCAUGUAGAAGGGACUAGCA | 35.7 nM | 114 nM | – | –
21 | CGCUAGUCAGGAUAUACGAACAUGUCAAAAGACGUGAAGGGACAUGAGGAUCACCCAUGUAGAAGGGACUAGCC | 32.8 nM | 115 nM | – | –
22 | CGCUAGUCAGGAUAUACGAACAUGUCAAAAGACGUGAAGGGACAUGAGGAUCACCCAUGUAGAAGGGACUAGCG | 36.8 nM | 206 nM | – | –
23 | CGCUAGUCAGGAUAUACGAACAUGUCACAAGACGUGAAGGGACAUGAGGAUCACCCAUGUAGAAGGGACUAGCA | 44.1 nM | 171 nM | – | –
24 | CGCUAGUCAGGAUAUACGCACAUGUCACCAGACGUGAAGGGACAUGAGGAUCACCCAUGUAGAAGGGACUAGCA | 87.9 nM | 203 nM | – | –
25 | CGCUAUUACAUGAGGAUCACCCAUGUAUAUAUUGUAUUUUCGUAGGAUAUGCAGAAGAUUAAAGUGCAGAAGGACGUAAUAGCG | – | – | 29.1 nM | 7.48 nM
26 | CGCUCAAUUCUUUAGGUUAGAAUCAGAAGGCGUAACAUGAGGAUCACCCAUGUAUAGAAGUGUAACGAGGAUAUGAAUUGAGCG | 8.86 nM | 8.25 nM | – | –
27 | CGCUGGUGAGGAUAUGGGUGUGGUUACAUGAGGAUCACCCAUGUGGUGUCGCGCGUGGGUCCAGAAGGCGCGGGUG | 246 nM | 170 nM | – | –

From the EternaBench riboswitch data
